This note sets out measurements from ChEMBL document CHEMBL2440064, “Synthesis and biological evaluation of 2-amino-5-aryl-3-benzylthiopyridine scaffold based potent c-Met inhibitors” (Bioorg Med Chem, 2013).

The target of assay [1] is T1, Hepatocyte growth factor receptor (Homo sapiens, UniProt P08581). As to the kind of experiment: Inhibition of c-Met in gefitinib-resistant human HCC827 cells assessed as inhibition of AKT phosphorylation at 0.5 uM after 2 hrs by Western blotting analysis. It is filed as cell-based. The procedure, abridged: (§1)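 Cells grown to exponential phase, treated with compound 2 h at 37°C, lysed in 1× SDS sample buffer, resolved on 10% SDS-PAGE and transferred to nitrocellulose for immunoblotting.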
T1 sequence (P08581 whole entry): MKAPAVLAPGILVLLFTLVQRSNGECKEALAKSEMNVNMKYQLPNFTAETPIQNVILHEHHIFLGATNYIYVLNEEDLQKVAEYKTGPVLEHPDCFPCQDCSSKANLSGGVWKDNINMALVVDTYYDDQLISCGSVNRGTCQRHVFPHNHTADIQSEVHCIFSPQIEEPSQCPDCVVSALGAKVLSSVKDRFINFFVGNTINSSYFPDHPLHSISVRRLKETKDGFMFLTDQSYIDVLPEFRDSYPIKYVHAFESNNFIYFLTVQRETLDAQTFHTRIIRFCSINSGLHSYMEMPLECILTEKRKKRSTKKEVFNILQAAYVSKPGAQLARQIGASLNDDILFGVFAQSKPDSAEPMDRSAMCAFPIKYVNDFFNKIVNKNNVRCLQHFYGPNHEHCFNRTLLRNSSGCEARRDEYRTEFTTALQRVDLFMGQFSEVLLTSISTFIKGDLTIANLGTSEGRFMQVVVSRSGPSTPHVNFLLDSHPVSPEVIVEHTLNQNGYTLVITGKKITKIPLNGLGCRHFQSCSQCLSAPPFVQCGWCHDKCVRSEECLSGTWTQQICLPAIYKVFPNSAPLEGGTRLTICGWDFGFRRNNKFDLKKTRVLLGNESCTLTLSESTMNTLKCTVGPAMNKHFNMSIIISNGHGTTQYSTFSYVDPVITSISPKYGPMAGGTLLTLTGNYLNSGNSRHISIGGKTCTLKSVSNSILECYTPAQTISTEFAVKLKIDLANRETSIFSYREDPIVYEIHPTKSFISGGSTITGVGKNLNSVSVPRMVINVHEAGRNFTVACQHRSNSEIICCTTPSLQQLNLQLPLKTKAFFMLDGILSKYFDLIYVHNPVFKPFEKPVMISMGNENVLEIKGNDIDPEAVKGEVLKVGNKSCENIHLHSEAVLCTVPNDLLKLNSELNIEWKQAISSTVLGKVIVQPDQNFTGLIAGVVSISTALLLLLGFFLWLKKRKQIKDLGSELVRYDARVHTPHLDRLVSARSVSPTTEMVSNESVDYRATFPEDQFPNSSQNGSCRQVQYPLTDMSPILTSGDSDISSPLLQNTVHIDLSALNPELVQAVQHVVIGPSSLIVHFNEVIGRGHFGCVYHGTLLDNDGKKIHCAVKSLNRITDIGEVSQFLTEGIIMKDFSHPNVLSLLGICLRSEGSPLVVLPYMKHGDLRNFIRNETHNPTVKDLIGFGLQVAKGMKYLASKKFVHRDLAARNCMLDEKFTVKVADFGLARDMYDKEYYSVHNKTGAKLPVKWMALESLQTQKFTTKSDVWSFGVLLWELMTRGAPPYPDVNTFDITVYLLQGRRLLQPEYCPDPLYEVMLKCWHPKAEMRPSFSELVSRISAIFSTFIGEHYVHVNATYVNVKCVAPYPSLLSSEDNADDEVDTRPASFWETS
(In general: In western blotting, separated proteins are transferred to a membrane and probed.)

Assay [2] addresses T1, Hepatocyte growth factor receptor. Description: Inhibition of c-Met phosphorylation in gefitinib-resistant human HCC827 cells at 0.5 uM after 2 hrs by Western blotting analysis. Format: cell-based. Summed up:
as §1

Assay [3] shares this target. As to the kind of experiment: Inhibition of c-Met in gefitinib-resistant human HCC827 cells assessed as inhibition of p44/42 phosphorylation at 0.5 uM after 2 hrs by Western blotting analysis. Format: cell-based. The procedure, abridged:
as §1

Assay [4] shares this target. As to the kind of experiment: Inhibition of c-Met (unknown origin) using poly (Glu, Tyr) 4:1 as substrate after 60 mins by ELISA. For orientation: In an ELISA, binding on a coated surface is turned into a signal by an enzyme label.
Assay [5] deals with NCI-H441. Description: Antiproliferative activity against human NCI-H441 cells after 72 hrs. The note with it: NCI-H441, 72 h.
Assay [6] concerns MDA-MB-231. As to the kind of experiment: Antiproliferative activity against human MDA-MB-231 cells after 72 hrs. The note with it: MDA-MB-231, 72 h.
Assay [7] relates to HCT-116. Description: Antiproliferative activity against human HCT116 cells after 72 hrs. To be noted: HCT-116, 72 h.
Assay [8] deals with NCI-H661. As to the kind of experiment: Antiproliferative activity against human NCI-H661 cells after 72 hrs. The note with it: NCI-H661, 72 h.
The subject of assay [9] is NIH3T3. As to the kind of experiment: Antitumor activity against mouse NIH/3T3 cells expressing TPR/Met allografted in mouse assessed as tumor growth inhibition at 50 mg/kg, po qd administered for 2 weeks measured twice per week relative to vehicle-treated control. Format: functional. To be noted: NIH3T3, 336 h, read-out: TGI. The procedure, abridged:
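Tumor fragments (1 mm³) implanted s.c. in right flank of nude mice by trocar. Randomized at 100–150 mm³ tumor volume. Dosed orally 7 days/week for 2 weeks; vehicle controls. Calipers twice weekly; TV = length×width²/2. Inhibition = 100%×{1−[(T day14−T day0)/(C day14−C day0)]}. n = 6/group, Student's t-test.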

In assay [10] the test system is MKN-45. Description: Antiproliferative activity against human MKN45 cells after 72 hrs. The note with it: MKN-45, 72 h.
The test system of assay [11] is MCF7. As to the kind of experiment: Antiproliferative activity against human MCF7 cells after 72 hrs. The note with it: MCF7, 72 h.
The subject of assay [12] is SNU-5. Description: Antiproliferative activity against human SNU5 cells after 72 hrs. The note with it: SNU-5, 72 h.
For assay [13], the system named is SK-MEL-28. Description: Antiproliferative activity against human SK-MEL-28 cells after 72 hrs. To be noted: SK-MEL-28, 72 h.
For assay [14], the system named is SK-OV-3. As to the kind of experiment: Antiproliferative activity against human SKOV3 cells after 72 hrs. The note with it: SK-OV-3, 72 h.
Assay [15] can be described thus: Antiproliferative activity against human EBC1 cells after 72 hrs. The note with it: EBC-1, 72 h.
The target of assay [16] is T1, Hepatocyte growth factor receptor. Description: Inhibition of c-Met (unknown origin) using poly (Glu, Tyr) 4:1 as substrate at 10 uM after 60 mins by ELISA. Summed up: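 ELISA on wells precoated with 20 µg/mL poly(Glu,Tyr)4:1. Purified kinase with 10 µmol/L ATP in 50 mM HEPES pH 7.4, 50 mM MgCl₂, 0.5 mM MnCl₂, 0.2 mM Na₃VO₄, 1 mM DTT; 1% DMSO vehicle. 60 min at 37°C. Phosphotyrosine detected with PY99 antibody, then HRP anti-mouse IgG and o-phenylenediamine/H₂O₂, A490. Inhibition = [1−(A490/A490 control)]×100%; IC50 from curves.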

The source made the active and inactive calls. The rule behind the calls is not given here.

On to `COc1cc2ncnc(Nc3ccc(F)c(Cl)c3)c2cc1OCCCN1CCOCC1`, for which the inhibition entry in assay [1] and in assay [3] was “inactive” throughout. For the same compound, the inhibition result in [2] was “Active”.

For `C[C@H](Sc1cc(-c2cnn(C3CCNCC3)c2)cnc1N)c1c(Cl)ccc(F)c1Cl`, inhibition in [4] was half-maximal at 171 nM (IC50).

On to `C[C@@H](Oc1cc(-c2cnn(C3CCNCC3)c2)cnc1N)c1c(Cl)ccc(F)c1Cl` [CRIZOTINIB], for which the concentration for half-maximal inhibition (IC50) was found to be 17.2 µM in assay [5]; 10.8 µM in [6]; 14.8 µM in assay [7]; 11.5 µM in assay [8]; 13 nM in assay [10]; 9.58 µM in assay [11]. The IC50 in [12] was 16 nM; in [13] it was 11 µM; in assay [14], 12.8 µM; in assay [15], 23 nM. In addition, the inhibition in vivo at 50 mg/kg in [9] was found to be 82.4%.

`CC(NS(=O)(=O)c1cc(-c2cnn(C3CCNCC3)c2)cnc1N)c1c(Cl)ccc(F)c1Cl` (configuration not stated) displayed a half-maximal inhibitory concentration (IC50) in [16] of more than 10 µM.

In assay [4], `CC(Sc1cc(-c2cnn(C3CCNCC3)c2)cnc1N)c1c(Cl)ccc(F)c1Cl` (racemic) showed an IC50 of 16.4 nM.

As usually defined, the IC50 is the concentration that inhibits the measured activity by half. A lower IC50 goes with greater potency.
